{"source": "ChEMBL document CHEMBL2413053", "about": "“3'-Oxo-, amino-, thio- and sulfone-acetic acid modified thymidines: effect of increased acidity on ribonuclease A inhibition” (Bioorg Med Chem, 2013)", "key": {"[1]": {"target": "T1, Ribonuclease pancreatic (Bos taurus) (UniProt P61823)", "T1 sequence (whole entry)": "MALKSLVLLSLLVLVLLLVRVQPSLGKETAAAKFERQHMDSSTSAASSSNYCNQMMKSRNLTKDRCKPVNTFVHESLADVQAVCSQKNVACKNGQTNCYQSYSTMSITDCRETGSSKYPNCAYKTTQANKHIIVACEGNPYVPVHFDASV", "assay": "Inhibition of bovine pancreatic RNase A assessed as degradation of tRNA at 0.06 to 0.24 mM incubated for 3 hrs prior to tRNA addition measured after 30 mins by agarose gel electrophoresis", "outline": "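RNase A (1.26 μM stock) preincubated 3 h with compound at 0.06, 0.12, 0.18 and 0.24 mM in 100 μL. Aliquot then mixed with tRNA (5.0 mg/mL, freshly dissolved in RNase-free water) for 30 min. Run on 1.1% agarose gel in 0.04 M TAE, pH 8.0. Residual tRNA visualized by ethidium bromide staining under UV.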"}, "Ribonuclease pancreatic": {"target": "T2, Ribonuclease pancreatic (Bos taurus, UniProt P61823)", "T2 sequence (P61823 whole entry)": "T1 sequence (whole entry)", "assay": "Reversible competitive inhibition of bovine pancreatic RNase A using 2',3'-cCMP as substrate by Lineweaver-Burk plot analysis", "outline": "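Spectrophotometric RNase A assay in 0.1 M Mes–NaOH, pH 6.0, with 0.1 M NaCl, using 2',3'-cCMP as substrate at varied concentrations. Two fixed inhibitor concentrations were run plus a no-inhibitor set. Ki was derived from initial velocities by Lineweaver–Burk analysis.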"}, "[2]": {"target": "T1, Ribonuclease pancreatic (Bos taurus)", "assay": "Inhibition of bovine pancreatic RNase A assessed as degradation of tRNA at 0.35 mM incubated for 2 hrs prior to tRNA addition measured after 30 mins by precipitation assay", "outline": "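RNase A (1.31 μM) preincubated with compound (0.35 mM) 2 h at 37 °C; aliquot then mixed with tRNA (5 mg/mL) in Tris–HCl pH 7.5 with 5 mM EDTA and 0.5 mg/mL HSA, 30 min at 25 °C. Quenched with ice-cold 1.14 M perchloric acid/6 mM uranyl acetate, 30 min on ice, centrifuged; diluted supernatant A260 compared with control.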"}, "[3]": {"target": "T1, Ribonuclease pancreatic (Bos taurus)", "assay": "Inhibition of bovine pancreatic RNase A assessed as degradation of tRNA at 0.07 to 0.20 mM incubated for 3 hrs prior to tRNA addition measured after 30 mins by agarose gel electrophoresis", "outline": "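RNase A (1.51 μM stock) preincubated 3 h with compound at 0.07, 0.14 and 0.20 mM in 100 μL. Aliquot then mixed 1:1 with tRNA (5.0 mg/mL, freshly dissolved in RNase-free water) and held 30 min. Sample buffer with glycerol and bromophenol blue was added. Run on 1.1% agarose gel in 0.04 M TAE, pH 8.0. Residual tRNA seen by ethidium bromide staining under UV.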"}, "[4]": {"target": "T1, Ribonuclease pancreatic (Bos taurus)", "settings": "0.05 to 0.24 mM"}, "[5]": {"target": "T1, Ribonuclease pancreatic (Bos taurus)", "settings": "0.05 to 0.20 mM"}}, "note": "Activity calls are given as the source filed them. The rule behind the calls is not given here."}
{"compound": "Cc1cn([C@H]2C[C@H](S(=O)(=O)CC(=O)O)[C@@H](CO)O2)c(=O)[nH]c1=O", "values": [{"measurement": "inhibition", "setting": "[1]", "result": "Active"}, {"measurement": "Ki", "setting": "Ribonuclease pancreatic", "result": 88, "unit": "µM"}, {"measurement": "inhibition", "setting": "[2]", "result": 25, "unit": "%"}]}
{"compound": "COC(=O)CSC[C@H]1O[C@@H](n2cc(C)c(=O)[nH]c2=O)C[C@H]1SCC(=O)OC", "values": [{"measurement": "inhibition", "setting": "[2]", "result": 5, "unit": "%"}, {"measurement": "inhibition", "setting": "[3]", "result": "Active"}]}
{"compound": "Cc1cn([C@H]2C[C@H](O)[C@@H](CS(=O)(=O)CC(=O)O)O2)c(=O)[nH]c1=O", "values": [{"measurement": "inhibition", "setting": "[1]", "result": "Active"}, {"measurement": "Ki", "setting": "Ribonuclease pancreatic", "result": 95, "unit": "µM"}, {"measurement": "inhibition", "setting": "[2]", "result": 22, "unit": "%"}]}
{"compound": "Cc1cn([C@H]2C[C@@H](SCC(=O)O)[C@@H](CSCC(=O)O)O2)c(=O)[nH]c1=O", "values": [{"measurement": "Ki", "setting": "Ribonuclease pancreatic", "result": 108, "unit": "µM"}, {"measurement": "inhibition", "setting": "[2]", "result": 16, "unit": "%"}]}
{"compound": "COC(=O)CS(=O)(=O)C[C@H]1O[C@@H](n2cc(C)c(=O)[nH]c2=O)C[C@@H]1O", "values": [{"measurement": "Ki", "setting": "Ribonuclease pancreatic", "result": 202, "unit": "µM"}, {"measurement": "inhibition", "setting": "[2]", "result": 14, "unit": "%"}, {"measurement": "inhibition", "setting": "[3]", "result": "Active"}]}
{"compound": "Cc1cn([C@H]2C[C@@H](S(=O)(=O)CC(=O)O)[C@@H](CS(=O)(=O)CC(=O)O)O2)c(=O)[nH]c1=O", "values": [{"measurement": "Ki", "setting": "Ribonuclease pancreatic", "result": 39, "unit": "µM"}, {"measurement": "inhibition", "setting": "[2]", "result": 33, "unit": "%"}, {"measurement": "inhibition", "setting": "[4]", "result": "Active"}]}
{"compound": "Cc1cn([C@H]2C[C@H](OCC(=O)O)[C@@H](CO)O2)c(=O)[nH]c1=O", "values": [{"measurement": "Ki", "setting": "Ribonuclease pancreatic", "result": 267, "unit": "µM"}, {"measurement": "inhibition", "setting": "[2]", "result": 13, "unit": "%"}, {"measurement": "inhibition", "setting": "[3]", "result": "Active"}]}
{"compound": "COC(=O)CS(=O)(=O)C[C@H]1O[C@@H](n2cc(C)c(=O)[nH]c2=O)C[C@@H]1S(=O)(=O)CC(=O)OC", "values": [{"measurement": "Ki", "setting": "Ribonuclease pancreatic", "result": 267, "unit": "µM"}, {"measurement": "inhibition", "setting": "[2]", "result": 15, "unit": "%"}, {"measurement": "inhibition", "setting": "[3]", "result": "Active"}]}
{"compound": "COC(=O)CS(=O)(=O)[C@H]1C[C@H](n2cc(C)c(=O)[nH]c2=O)O[C@@H]1CO", "values": [{"measurement": "Ki", "setting": "Ribonuclease pancreatic", "result": 140, "unit": "µM"}, {"measurement": "inhibition", "setting": "[2]", "result": 18, "unit": "%"}, {"measurement": "inhibition", "setting": "[3]", "result": "Active"}]}
{"compound": "Cc1cn([C@H]2C[C@H](S(=O)(=O)CC(=O)O)[C@@H](CS(=O)(=O)CC(=O)O)O2)c(=O)[nH]c1=O", "values": [{"measurement": "Ki", "setting": "Ribonuclease pancreatic", "result": 25, "unit": "µM"}, {"measurement": "inhibition", "setting": "[2]", "result": 35, "unit": "%"}, {"measurement": "inhibition", "setting": "[5]", "result": "Active"}]}
{"compound": "Cc1cn([C@H]2C[C@H](SCC(=O)O)[C@@H](CO)O2)c(=O)[nH]c1=O", "values": [{"measurement": "Ki", "setting": "Ribonuclease pancreatic", "result": 169, "unit": "µM"}, {"measurement": "inhibition", "setting": "[2]", "result": 17, "unit": "%"}, {"measurement": "inhibition", "setting": "[3]", "result": "Active"}]}
{"compound": "Cc1cn([C@H]2C[C@H](NCC(=O)O)[C@@H](CO)O2)c(=O)[nH]c1=O", "values": [{"measurement": "Ki", "setting": "Ribonuclease pancreatic", "result": 186, "unit": "µM"}, {"measurement": "inhibition", "setting": "[2]", "result": 19, "unit": "%"}, {"measurement": "inhibition", "setting": "[3]", "result": "Active"}]}
{"compound": "COC(=O)CS[C@H]1C[C@H](n2cc(C)c(=O)[nH]c2=O)O[C@@H]1CO", "values": [{"measurement": "Ki", "setting": "Ribonuclease pancreatic", "result": 757, "unit": "µM"}, {"measurement": "inhibition", "setting": "[2]", "result": 3, "unit": "%"}, {"measurement": "inhibition", "setting": "[3]", "result": "Active"}]}
{"compound": "COC(=O)CS(=O)(=O)C[C@H]1O[C@@H](n2cc(C)c(=O)[nH]c2=O)C[C@H]1S(=O)(=O)CC(=O)OC", "values": [{"measurement": "Ki", "setting": "Ribonuclease pancreatic", "result": 242, "unit": "µM"}, {"measurement": "inhibition", "setting": "[2]", "result": 12, "unit": "%"}, {"measurement": "inhibition", "setting": "[3]", "result": "Active"}]}
{"compound": "CCOC(=O)CN[C@H]1C[C@H](n2cc(C)c(=O)[nH]c2=O)O[C@@H]1CO", "values": [{"measurement": "Ki", "setting": "Ribonuclease pancreatic", "result": 504, "unit": "µM"}, {"measurement": "inhibition", "setting": "[2]", "result": 7, "unit": "%"}, {"measurement": "inhibition", "setting": "[3]", "result": "Active"}]}
{"compound": "Cc1cn([C@H]2C[C@H](SCC(=O)O)[C@@H](CSCC(=O)O)O2)c(=O)[nH]c1=O", "values": [{"measurement": "inhibition", "setting": "[1]", "result": "Active"}, {"measurement": "Ki", "setting": "Ribonuclease pancreatic", "result": 93, "unit": "µM"}, {"measurement": "inhibition", "setting": "[2]", "result": 18, "unit": "%"}]}
